Data taken from ChEMBL document CHEMBL1806459, “Discovery of N-(1-ethylpropyl)-[3-methoxy-5-(2-methoxy-4-trifluoromethoxyphenyl)-6-methyl-pyrazin-2-yl]amine 59 (NGD 98-2): an orally active corticotropin releasing factor-1 (CRF-1) receptor antagonist” (J Med Chem, 2011).
In brackets after ≈: the same amount, converted by molar mass. Activity calls are given as the source filed them. No cut-off for these calls is given here.

Experiments:
[1] = Inhibition of galanin receptor at 4 uM
Method in brief: (§1)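 Single-concentration screen within a 69-target selectivity panel. The test concentration was 4 μM, a level set by the compound's limited aqueous solubility.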

[2] = Inhibition of NMDA receptor at 4 uM
Method in brief: (§2)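 Selectivity panel of 69 targets, test compound at 4 μM, a level set by aqueous solubility limits; percent inhibition recorded per target.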

[3] = biological target: Interleukin-6 (Homo sapiens) (UniProt P05231); experiment: Inhibition of IL-6 at 4 uM; method in brief: as §2
[4] = biological target: Histamine H3 receptor (Homo sapiens) (UniProt Q9Y5N1); experiment: Inhibition of Histamine H3 receptor at 4 uM; method in brief: as §2
[5] = Inhibition of Choline transporter at 4 uM; method in brief: as §2
[6] = biological target: Oxytocin receptor (Homo sapiens) (UniProt P30559); experiment: Inhibition of Oxytocin receptor at 4 uM; method in brief: as §1
[7] = biological target: Platelet-activating factor receptor (Homo sapiens) (UniProt P25105); experiment: Inhibition of Platelet activating factor receptor at 4 uM; method in brief: as §1
[8] = biological target: 5-hydroxytryptamine receptor 5A (Homo sapiens) (UniProt P47898); experiment: Inhibition of Serotonin 5HT5A receptor at 4 uM; method in brief: as §1
[9] = Inhibition of Sigma opiate receptor at 4 uM; method in brief: as §1
[10] = biological target: Vasoactive intestinal polypeptide receptor 1 (Homo sapiens) (UniProt P32241); experiment: Inhibition of VPAC1 receptor at 4 uM; method in brief: as §1
[11] = Inhibition of L-type calcium channel at 4 uM; method in brief: as §2
[12] = Inhibition of KATP channel at 4 uM; method in brief: as §2
Rattus norvegicus [13] = species on record: Rattus norvegicus; experiment: Metabolic stability in rat assessed as oxidation of isopentyl group; assay type: ADME, organism-based; settings: in vivo
Rattus norvegicus [14] = species on record: Rattus norvegicus; experiment: Metabolic stability in rat assessed as […] of isopentyl group; assay type: ADME, organism-based; settings: in vivo
Rattus norvegicus [15] = species on record: Rattus norvegicus; experiment: Metabolic stability in rat assessed as demethylation of one or both methoxy group; assay type: ADME, organism-based; settings: in vivo
[16] = Inhibition of KCa channel at 4 uM; method in brief: as §2
[17] = Inhibition of protein kinase C at 4 uM; method in brief: as §1
Rattus norvegicus [18] = experiment: Antihyperlocomotion activity in Wistar rat assessed as decrease in CRF-induced hyperlocomotion at 30 mg/kg, po administered 3 hrs before CRF challenge measured after 1 hr; assay type: functional, organism-based; parameters: dose 30 mg/kg
Method in brief: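 Rats received 0.3 μg CRF intracerebroventricularly, with oral pretreatment 3 h before in vehicle TPGS. Readout was movement time (locomotor activity), compared against TPGS/CRF controls.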

Rattus norvegicus [19] = experiment: Toxicity in Sprague-Dawley rat assessed as effect on horizontal movement at 3 mg/kg, po measured after 3 hrs for 1 hr; assay type: organism-based; parameters: dose 3 mg/kg, route oral; settings: in vivo
Method in brief: (§3)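 Rats not habituated to the test environment, dosed orally at 3, 10 and 30 mg/kg. Spontaneous locomotor activity recorded after dosing: horizontal activity as movement time, plus vertical activity (rearing). Test run to exclude sedation.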

Rattus norvegicus [20] = experiment: Toxicity in Sprague-Dawley rat assessed as effect on horizontal movement at 10 mg/kg, po measured after 3 hrs for 1 hr; assay type: organism-based; parameters: dose 10 mg/kg, route oral; settings: in vivo; method in brief: as §3
Rattus norvegicus [21] = experiment: Toxicity in Sprague-Dawley rat assessed as effect on horizontal movement at 30 mg/kg, po measured after 3 hrs for 1 hr; assay type: organism-based; parameters: dose 30 mg/kg, route oral; settings: in vivo; method in brief: as §3
[22] = Ratio of drug level in brain to plasma of rat at 10 mg/kg, po; assay type: ADME, organism-based; parameters: dose 10 mg/kg, route oral; settings: read-out: BPR
Method in brief: (§4)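 Rat pharmacokinetics: compounds given iv (1 or 3 mg/kg) and po (5 or 10 mg/kg) in 2% Vitamin E TPGS (tocopheryl polyethylene glycol 1000 succinate). Plasma sampled over 24 h for Cmax, Tmax, AUC0–24 h, T1/2, clearance, Vss and oral bioavailability. Brain to plasma ratio also measured.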

Rattus norvegicus [23] = experiment: Ex vivo CRF-1 receptor occupancy in po dosed rat cortical homogenate assessed as inhibition of [I125]-sauvagine binding pretreated for 3 hrs; assay type: functional, organism-based
Method in brief: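 Rats dosed orally at 1, 3 and 10 mg/kg; cortex taken at 3 h for ex vivo binding. Specific [125I]-sauvagine binding compared with vehicle-treated rats to give ex vivo ID50.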

[24] = biological target: Adenosine receptor A1 (Homo sapiens) (UniProt P30542); experiment: Inhibition of adenosine A1 receptor at 4 uM; method in brief: as §1
[25] = Inhibition of adenosine A2 receptor at 4 uM; method in brief: as §1
[26] = biological target: Alpha-1A adrenergic receptor (Homo sapiens) (UniProt P35348); experiment: Inhibition of adrenergic alpha 1 receptor at 4 uM; method in brief: as §1
[27] = biological target: Alpha-2A adrenergic receptor (Homo sapiens) (UniProt P08913); experiment: Inhibition of adrenergic alpha 2 receptor at 4 uM; method in brief: as §1
[28] = biological target: Type-2 angiotensin II receptor (Homo sapiens) (UniProt P50052); experiment: Inhibition of angiotensin AT2 receptor at 4 uM; method in brief: as §1
[29] = Inhibition of bombesin receptor at 4 uM; method in brief: as §1
[30] = biological target: B1 bradykinin receptor (Homo sapiens) (UniProt P46663); experiment: Inhibition of bradykinin B1 receptor at 4 uM; method in brief: as §1
[31] = biological target: Calcitonin gene-related peptide type 1 receptor (Homo sapiens) (UniProt Q16602); experiment: Inhibition of CGRP receptor at 4 uM; method in brief: as §2
[32] = biological target: Cholecystokinin receptor type A (Homo sapiens) (UniProt P32238); experiment: Inhibition of cholecystokinin CCKA receptor at 4 uM; method in brief: as §1
[33] = biological target: D(3) dopamine receptor (Homo sapiens) (UniProt P35462); experiment: Inhibition of dopamine D3 receptor at 4 uM; method in brief: as §1
[34] = biological target: Endothelin receptor type B (Homo sapiens) (UniProt P24530); experiment: Inhibition of endothelin ETB at 4 uM; method in brief: as §1
[35] = Inhibition of GABA-A at 4 uM; method in brief: as §2
[36] = biological target: T1, Corticotropin-releasing factor receptor 1 (Homo sapiens, UniProt P34998); experiment: Inhibition of human CRF-1 receptor expressed in human IMR-32 cells assessed as effect on cAMP production by ELISA in presence of 3 nM CRF; assay type: functional, cell-based
T1 sequence (P34998 whole entry): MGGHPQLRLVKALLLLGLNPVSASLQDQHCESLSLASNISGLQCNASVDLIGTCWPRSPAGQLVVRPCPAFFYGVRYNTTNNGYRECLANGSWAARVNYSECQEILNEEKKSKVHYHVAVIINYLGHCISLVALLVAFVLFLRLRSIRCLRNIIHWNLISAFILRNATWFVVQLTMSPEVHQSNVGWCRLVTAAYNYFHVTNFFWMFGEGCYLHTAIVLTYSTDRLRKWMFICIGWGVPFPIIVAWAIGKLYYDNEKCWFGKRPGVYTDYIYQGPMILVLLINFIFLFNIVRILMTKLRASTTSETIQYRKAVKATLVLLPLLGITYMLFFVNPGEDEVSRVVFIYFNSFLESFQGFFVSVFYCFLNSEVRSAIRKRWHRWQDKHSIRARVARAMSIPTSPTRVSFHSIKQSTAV

[37] = Cmax in rat at 10 mg/kg, po; assay type: ADME, organism-based; parameters: dose 10 mg/kg, route oral; settings: in vivo
[38] = Tmax in rat at 10 mg/kg, po; assay type: ADME, organism-based; parameters: dose 10 mg/kg, route oral; settings: in vivo; method in brief: as §4
[39] = Half life in rat at 10 mg/kg, po; assay type: ADME, organism-based; parameters: dose 10 mg/kg, route oral; settings: in vivo
[40] = Bioavailability in rat at 1 mg/kg, […]; assay type: ADME, organism-based; settings: in vivo
Method in brief: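 Rat PK with paired iv and oral dosing, vehicle 2% Vitamin E TPGS. Clearance and Vss from the iv arm; oral bioavailability F from comparing exposure after oral and iv doses.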

Rattus norvegicus [41] = experiment: Oral bioavailability in rat at 10 mg/kg; assay type: ADME, organism-based; settings: in vivo; method in brief: as §4

Platelet-activating factor receptor (Homo sapiens), sequence (P25105 whole entry): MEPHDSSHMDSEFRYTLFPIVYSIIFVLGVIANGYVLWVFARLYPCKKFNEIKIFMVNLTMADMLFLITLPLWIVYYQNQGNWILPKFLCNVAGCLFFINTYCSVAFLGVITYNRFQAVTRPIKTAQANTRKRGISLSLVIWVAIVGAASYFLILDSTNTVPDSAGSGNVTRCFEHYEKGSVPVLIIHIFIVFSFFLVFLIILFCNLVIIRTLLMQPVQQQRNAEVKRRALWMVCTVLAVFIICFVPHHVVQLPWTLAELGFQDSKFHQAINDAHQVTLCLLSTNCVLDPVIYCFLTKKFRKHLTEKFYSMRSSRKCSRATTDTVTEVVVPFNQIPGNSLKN
Alpha-1A adrenergic receptor (Homo sapiens), sequence (P35348 whole entry): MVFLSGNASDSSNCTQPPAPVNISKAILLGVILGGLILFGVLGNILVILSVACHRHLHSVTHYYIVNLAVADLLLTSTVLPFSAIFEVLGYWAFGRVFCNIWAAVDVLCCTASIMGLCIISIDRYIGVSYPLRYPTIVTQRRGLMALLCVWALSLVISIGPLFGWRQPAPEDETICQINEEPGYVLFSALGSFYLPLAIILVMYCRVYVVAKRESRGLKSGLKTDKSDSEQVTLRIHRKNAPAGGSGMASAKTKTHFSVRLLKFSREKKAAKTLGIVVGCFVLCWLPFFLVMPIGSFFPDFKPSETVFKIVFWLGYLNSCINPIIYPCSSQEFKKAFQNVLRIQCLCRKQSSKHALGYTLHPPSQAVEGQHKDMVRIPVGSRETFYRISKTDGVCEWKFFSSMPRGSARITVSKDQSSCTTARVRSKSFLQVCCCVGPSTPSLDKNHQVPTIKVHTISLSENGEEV
B1 bradykinin receptor (Homo sapiens), sequence (P46663 whole entry): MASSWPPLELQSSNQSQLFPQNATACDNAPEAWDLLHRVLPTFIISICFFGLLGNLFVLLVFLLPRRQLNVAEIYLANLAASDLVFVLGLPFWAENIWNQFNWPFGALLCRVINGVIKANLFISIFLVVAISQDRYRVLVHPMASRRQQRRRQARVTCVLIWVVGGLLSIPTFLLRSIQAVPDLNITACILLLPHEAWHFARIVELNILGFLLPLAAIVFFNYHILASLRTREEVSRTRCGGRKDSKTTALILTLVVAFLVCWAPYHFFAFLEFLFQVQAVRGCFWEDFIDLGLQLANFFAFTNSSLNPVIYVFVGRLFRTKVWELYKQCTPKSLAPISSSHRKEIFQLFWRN
Interleukin-6 (Homo sapiens), sequence (P05231 whole entry): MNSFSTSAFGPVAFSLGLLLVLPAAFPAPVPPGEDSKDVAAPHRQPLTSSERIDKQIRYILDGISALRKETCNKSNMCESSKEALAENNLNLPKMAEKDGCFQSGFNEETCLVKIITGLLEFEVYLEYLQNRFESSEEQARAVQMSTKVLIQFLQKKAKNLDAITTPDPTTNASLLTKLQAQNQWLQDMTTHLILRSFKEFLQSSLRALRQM
Type-2 angiotensin II receptor (Homo sapiens), sequence (P50052 whole entry): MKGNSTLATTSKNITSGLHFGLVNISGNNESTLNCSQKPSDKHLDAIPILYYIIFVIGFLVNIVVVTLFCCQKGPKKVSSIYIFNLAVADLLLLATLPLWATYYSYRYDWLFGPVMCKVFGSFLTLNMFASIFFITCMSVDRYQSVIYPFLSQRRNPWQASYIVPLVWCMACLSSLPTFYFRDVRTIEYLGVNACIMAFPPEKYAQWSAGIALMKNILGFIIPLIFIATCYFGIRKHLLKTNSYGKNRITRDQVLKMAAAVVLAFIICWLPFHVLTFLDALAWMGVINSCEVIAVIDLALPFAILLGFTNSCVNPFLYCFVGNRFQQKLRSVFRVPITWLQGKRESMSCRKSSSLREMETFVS
5-hydroxytryptamine receptor 5A (Homo sapiens), sequence (P47898 whole entry): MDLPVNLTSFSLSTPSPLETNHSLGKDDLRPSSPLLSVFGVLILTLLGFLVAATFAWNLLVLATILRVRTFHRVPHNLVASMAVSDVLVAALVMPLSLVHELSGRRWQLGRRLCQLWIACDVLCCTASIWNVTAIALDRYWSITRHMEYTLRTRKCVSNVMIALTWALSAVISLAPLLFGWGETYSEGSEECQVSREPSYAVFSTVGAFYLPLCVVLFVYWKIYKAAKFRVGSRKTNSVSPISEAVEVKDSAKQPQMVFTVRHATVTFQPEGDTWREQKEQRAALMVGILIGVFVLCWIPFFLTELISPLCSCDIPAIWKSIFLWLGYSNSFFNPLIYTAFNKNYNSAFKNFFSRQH
Oxytocin receptor (Homo sapiens), sequence (P30559 whole entry): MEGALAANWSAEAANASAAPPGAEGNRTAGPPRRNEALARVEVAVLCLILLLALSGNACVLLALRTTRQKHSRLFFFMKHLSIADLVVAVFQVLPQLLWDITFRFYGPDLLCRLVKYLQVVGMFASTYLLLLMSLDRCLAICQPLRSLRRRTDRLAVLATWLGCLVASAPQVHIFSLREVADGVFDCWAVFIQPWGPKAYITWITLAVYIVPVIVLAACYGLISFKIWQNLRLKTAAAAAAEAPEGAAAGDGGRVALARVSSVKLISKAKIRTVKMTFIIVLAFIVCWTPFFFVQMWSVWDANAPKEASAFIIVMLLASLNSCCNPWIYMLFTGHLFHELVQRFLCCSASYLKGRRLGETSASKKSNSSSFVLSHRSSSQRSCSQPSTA
Histamine H3 receptor (Homo sapiens), sequence (Q9Y5N1 whole entry): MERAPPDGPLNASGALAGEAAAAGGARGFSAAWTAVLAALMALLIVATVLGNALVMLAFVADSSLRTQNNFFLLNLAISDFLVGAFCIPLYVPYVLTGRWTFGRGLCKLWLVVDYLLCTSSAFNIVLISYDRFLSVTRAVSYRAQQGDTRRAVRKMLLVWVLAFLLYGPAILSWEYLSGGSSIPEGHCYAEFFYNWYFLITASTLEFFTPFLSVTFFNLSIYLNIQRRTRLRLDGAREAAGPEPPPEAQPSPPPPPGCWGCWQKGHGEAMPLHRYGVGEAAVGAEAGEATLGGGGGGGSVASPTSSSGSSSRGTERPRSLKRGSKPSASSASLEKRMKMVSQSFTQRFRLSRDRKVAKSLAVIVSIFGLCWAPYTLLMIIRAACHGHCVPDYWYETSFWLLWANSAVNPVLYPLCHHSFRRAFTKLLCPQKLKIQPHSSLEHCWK
D(3) dopamine receptor (Homo sapiens), sequence (P35462 whole entry): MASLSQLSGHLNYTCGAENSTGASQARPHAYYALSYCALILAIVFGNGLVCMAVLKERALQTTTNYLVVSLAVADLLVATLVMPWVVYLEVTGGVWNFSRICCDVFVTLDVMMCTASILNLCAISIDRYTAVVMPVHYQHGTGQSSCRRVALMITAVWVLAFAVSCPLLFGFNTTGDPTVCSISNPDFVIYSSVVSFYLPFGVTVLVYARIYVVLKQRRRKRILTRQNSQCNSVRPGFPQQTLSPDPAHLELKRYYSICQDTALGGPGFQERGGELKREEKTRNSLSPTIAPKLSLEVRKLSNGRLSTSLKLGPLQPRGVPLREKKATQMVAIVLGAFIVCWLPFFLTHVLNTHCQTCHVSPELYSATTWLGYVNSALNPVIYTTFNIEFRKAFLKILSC
Adenosine receptor A1 (Homo sapiens), sequence (P30542 whole entry): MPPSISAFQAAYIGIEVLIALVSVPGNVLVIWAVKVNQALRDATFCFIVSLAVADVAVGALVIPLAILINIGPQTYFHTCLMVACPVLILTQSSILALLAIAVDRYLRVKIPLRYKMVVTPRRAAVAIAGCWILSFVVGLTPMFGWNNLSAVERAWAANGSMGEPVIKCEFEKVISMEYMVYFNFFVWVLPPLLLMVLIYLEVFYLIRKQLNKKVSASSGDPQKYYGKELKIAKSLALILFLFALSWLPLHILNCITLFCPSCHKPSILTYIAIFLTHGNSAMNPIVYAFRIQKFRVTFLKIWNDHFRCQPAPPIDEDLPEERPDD
Alpha-2A adrenergic receptor (Homo sapiens), sequence (P08913 whole entry): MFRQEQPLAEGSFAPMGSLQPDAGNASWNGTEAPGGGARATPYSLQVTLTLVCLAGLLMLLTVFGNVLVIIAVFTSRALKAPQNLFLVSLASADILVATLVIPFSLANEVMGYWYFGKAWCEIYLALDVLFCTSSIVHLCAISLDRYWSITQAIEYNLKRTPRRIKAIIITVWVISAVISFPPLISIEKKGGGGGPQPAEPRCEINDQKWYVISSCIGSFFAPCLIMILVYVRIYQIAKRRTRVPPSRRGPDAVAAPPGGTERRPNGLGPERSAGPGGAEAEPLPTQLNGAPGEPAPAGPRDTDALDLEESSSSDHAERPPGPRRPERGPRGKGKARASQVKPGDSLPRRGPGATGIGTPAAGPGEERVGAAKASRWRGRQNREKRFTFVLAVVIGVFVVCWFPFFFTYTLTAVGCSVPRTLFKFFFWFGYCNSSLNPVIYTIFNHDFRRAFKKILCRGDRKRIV
Vasoactive intestinal polypeptide receptor 1 (Homo sapiens), sequence (P32241 whole entry): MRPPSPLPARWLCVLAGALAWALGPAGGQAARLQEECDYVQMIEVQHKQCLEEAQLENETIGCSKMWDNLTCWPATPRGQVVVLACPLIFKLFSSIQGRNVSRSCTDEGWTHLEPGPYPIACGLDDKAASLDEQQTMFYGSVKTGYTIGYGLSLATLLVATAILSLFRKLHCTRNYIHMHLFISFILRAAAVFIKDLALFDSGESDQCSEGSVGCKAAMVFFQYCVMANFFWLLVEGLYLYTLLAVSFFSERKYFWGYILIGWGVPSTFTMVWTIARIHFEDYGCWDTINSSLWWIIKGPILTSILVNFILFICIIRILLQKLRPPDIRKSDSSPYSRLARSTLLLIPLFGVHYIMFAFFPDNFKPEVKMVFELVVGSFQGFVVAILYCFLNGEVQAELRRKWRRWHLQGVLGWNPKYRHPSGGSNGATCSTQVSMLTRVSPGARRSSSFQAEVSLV

inhibition [1]: > 16% | inhibition [2]: > 16% | inhibition [3]: > 16% | inhibition [4]: > 16% | inhibition [5]: > 16% | inhibition [6]: > 16% | inhibition [7]: > 16% | inhibition [8]: > 16% | inhibition [9]: > 16% | inhibition [10]: > 16% | inhibition [11]: > 16% | inhibition [12]: > 16% | Stability (Rattus norvegicus [13]): Unstable | Stability (Rattus norvegicus [14]): Unstable | Stability (Rattus norvegicus [15]): Unstable | inhibition [16]: > 16% | inhibition [17]: > 16% | Kp [22]: 5.4 | IC50 (Rattus norvegicus [23]): 0.071 µg/mL (≈ 0.178 µM) | inhibition [24]: > 16% | inhibition [25]: > 16% | inhibition [26]: > 16% | inhibition [27]: > 16% | inhibition [28]: > 16% | inhibition [29]: > 16% | inhibition [30]: > 16% | inhibition [31]: > 16% | inhibition [32]: > 16% | inhibition [33]: > 16% | inhibition [34]: > 16% | inhibition [35]: > 16% | IC50 [36]: 93 nM | Cmax [37]: 456 ng/mL | Tmax [38]: 4 h | half-life [39]: 8.4 h | bioavailability [40]: 45% | F (Rattus norvegicus [41]): 45%
SMILES: CCC(CC)Nc1nc(C)c(-c2ccc(OC(F)(F)F)cc2OC)nc1OC
Activity (Rattus norvegicus [18]): Active | Activity (Rattus norvegicus [19]): Non-toxic | Activity (Rattus norvegicus [20]): Non-toxic | Activity (Rattus norvegicus [21]): Non-toxic | ED50 (Rattus norvegicus [23]; po, read-out: ID50 (the source's name)): 2 mg/kg
